From PubChem
Most compounds without a hit are left out; they make up all but 1.9% or so of the library.
HCV core dimer = HCV core protein dimerization inhibition. inhibition, % at 5 µM. 300,000 tested, 0.33% active. TR-FRET GST/Flag-core106 dimerization, 1536-well;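 active = inhibition above the mean of all tested compounds plus 3 SD, set per screening campaign, cut at about 45% in these data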
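assay system = GST-tagged and Flag-tagged HCV core protein residues 1-106 | controls = unlabelled core106 and no-GST-core106 wells | incubation = compound-protein-antibody incubation 4 h at 22.5 °C | probe or stimulus = Eu donor and XL665 acceptor anti-tag antibodies | read-out = % inhibition based on acceptor/donor emission ratio | signal = TR-FRET 671 and 617 nm emission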
VIM-2 inh = inhibitors of Pseudomonas aeruginosa VIM-2 metallo-beta-lactamase | purified VIM-2, nitrocefin hydrolysis, epi-absorbance fluorescence | AID 1527 | 290,000 tested, 0.89% active | inhibition, % at 5.6 µM;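 active = inhibition above the mean of all tested compounds plus 3 SD, cutoff set per screening run, cut at about 7.5% in these data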;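 also: red hydrolysis product quenches plate fluorescence so inhibitors raise well fluorescence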
NadD block = NadD (S. aureus) enzyme inhibition; purified NadD enzyme, colorimetric absorbance read-out; inhibition, % at 20 µM; 360,000 tested, 0.78% active; in the data active = inhibition above about 26%
IMP-1 inhibitor = inhibitors of Pseudomonas aeruginosa IMP-1 metallo-beta-lactamase. purified IMP-1, nitrocefin hydrolysis, epi-absorbance fluorescence. inhibition, % at 5.6 µM. 290,000 tested, 0.45% active. AID 1556;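 active = inhibition above the mean plus 3 SD of all compounds in the same screening run, cut at about 4.5% in these data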
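System – purified recombinant IMP-1 beta-lactamase · Input – IMP-1 dispensed at 0.2 nM · Timing – 15 min preincubation plus 25 min reaction at 25 °C · Signal – Epi-absorbance fluorescence, 480 nm excitation, 530 nm emission · Measure – percent IMP-1 inhibition derived from blank-referenced optical density · Controls – Enzyme-plus-DMSO low control, enzyme-free DMSO high control · Replication – singlicate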
NadD conf = confirmation of Staphylococcus aureus NadD inhibitors | 2,000 tested, 13% active | purified S. aureus NadD, colorimetric enzyme assay | AID 624309 | inhibition, % at 20 µM | shares compounds with NadD block; in the data active = inhibition mostly above about 42%, no sharp cut-off; inactive = mostly below about 42%
Hits are given with their value; 0 = inactive; - = no result given; ! = repeats disagree.

SMILES | HCV core dimer | VIM-2 inh | NadD block | IMP-1 inhibitor | NadD conf
Cc1ccc(F)cc1C(=O)N1CCCC(c2cc(C(=O)NCc3ccccc3)no2)C1 (stereo not drawn) | - | - | 0 | - | -
NNC(=O)c1oc2nc(-c3ccccc3)cc(-c3ccccc3)c2c1N | 0 | 0 | 31 | 0 | 0
Cc1ccc(-c2cc(C(=O)Nc3ccc(S(=O)(=O)Nc4nccs4)cc3)c3ccccc3n2)c(C)c1 | 0 | 0 | 63 | 0 | 53
CCOC(=O)c1c(NC(=O)CN2CCN(S(=O)(=O)c3cc(Cl)ccc3Cl)CC2)sc(C(=O)N(C)C)c1C | - | - | 0 | - | -
Cc1ccc(-n2[nH]c(C)c(/C=N/Nc3ccc([N+](=O)[O-])cc3[N+](=O)[O-])c2=O)cc1C | 0 | 0 | 37 | 0 | 0
CC(C)(C)OC(=O)NC1CC2CCCC(C1)N2Cc1ccccc1 (stereo not drawn) | - | 0 | 0 | 0 | -
CCC(=O)N(Cc1c(C)nn(-c2ccccc2)c1Cl)c1ccc(Cl)cc1 | 0 | 0 | 0 | 0 | -
CN(CC(=O)Nc1ccc(F)cc1)C(=O)c1cc(-c2ccco2)nc2ccccc12 | 50 | - | 41 | - | 0
COc1ccc2cc(-c3cc(C(=O)OCC(=O)Nc4c(C)n(C)n(-c5ccccc5)c4=O)c4ccccc4n3)ccc2c1 | - | 0 | 40 | 0 | 0
O=C(NC(=S)Nc1ccccc1N1CCCC1)c1ccccc1[N+](=O)[O-] | 0 | 0 | 0 | 0 | -
O=C(Nc1cccc(Cl)c1)c1nc[nH]c1C(=O)NCCN(CCNC(=O)c1[nH]cnc1C(=O)Nc1cccc(Cl)c1)CCNC(=O)c1[nH]cnc1C(=O)Nc1cccc(Cl)c1 | - | - | 59 | - | 0
Cc1cscc1-c1ccc(C(=O)Nc2c(C)cccc2C)o1 | - | - | 31 | - | 0
CCOc1ccccc1N1CCN(C(=O)c2csc(C)c2CC)CC1 | 0 | 0 | 0 | 0 | -
CCOc1ccc2oc(C(=O)Nc3cc(C)ccn3)c(C)c2c1 | 0 | - | 0 | - | -
Cc1cc(Br)cc2c(C(=O)Nc3c(C)n(C)n(-c4ccccc4)c3=O)cc(-c3cccs3)nc12 | 0 | 0 | 30 | 0 | 0
COc1cc(/C=C/C(O)=C/C(=O)/C=C/c2ccc(O)cc2)ccc1O | - | - | 0 | - | -
NNC(=O)c1oc2nc(-c3cccs3)cc(-c3ccco3)c2c1N | 0 | 0 | 36 | 0 | 0
COc1ccc(C(CNC(=O)CCNS(=O)(=O)c2ccccc2C(F)(F)F)N2CCOCC2)cc1 (stereo not drawn) | - | - | 0 | - | -
Cc1c(NC(=O)/C(C#N)=C/c2ccc(-c3ccc(Cl)c(Cl)c3)o2)c(=O)n(-c2ccccc2)n1C | 0 | 0 | 33 | 0 | 0
COc1ccc(NC(=O)CCNS(=O)(=O)c2ccc3[nH]c(=O)oc3c2)cc1Cl | 0 | 0 | 0 | 0 | -
Cc1sc(NC(=O)c2sc3nc4c(C)cccc4cc3c2N)c(C#N)c1C | 47 | 0 | 62 | 0 | 0
Nc1nnc(-c2ccco2)s1 | 0 | 0 | 0 | 0 | -
O=C(Nc1ccc(S(=O)(=O)Nc2nccs2)cc1)c1cc(-c2ccccc2)nc2ccccc12 | 0 | 0 | 46 | 0 | 50
Cc1ccc2nc(/N=C(\N)NC(=O)N3c4ccccc4Sc4ccccc43)nc(C)c2c1 | 0 | 0 | 31 | 0 | 0
CN(C)S(=O)(=O)c1cccc(-c2nn(-c3ccccc3)cc2/C=C(\C#N)c2nc3ccccc3[nH]2)c1 | 0 | 0 | 37 | 0 | 0
SMILES | HCV core dimer | VIM-2 inh | NadD block | IMP-1 inhibitor | NadD conf
Cc1ccc(-c2nnc(SCC(=O)N/N=C/c3c(C)nn(-c4ccccc4)c3C)n2-c2ccc(C)cc2)cc1 | 0 | 0 | 30 | 0 | 0
O=C(CSc1nnc(SCc2ccccc2)s1)N/N=C/C=C/c1ccco1 | 0 | 0 | 48 | 0 | 43
Cc1ccc(-c2nnn3c2nc(NCCc2ccc(S(N)(=O)=O)cc2)c2ccccc23)cc1 | 0 | 0 | 0 | 0 | -
Cc1cc2nc(/N=C(\N)NC(=O)N3c4ccccc4Sc4ccccc43)nc(C)c2cc1C | 0 | 0 | 27! | 0 | 0
CN(C(=O)c1ccccc1C(=O)OCC(=O)c1ccc(F)c(F)c1)C1CCCCC1 | - | - | 0 | - | -
COCCNC(=O)/C(C#N)=C/c1c(N2CCN(C)CC2)nc2ccccn2c1=O | 0 | 0 | 0 | 0 | -
O=C1Cc2cc(CCN3CCN(c4nsc5ccccc45)CC3)c(Cl)cc2N1 | - | 0 | - | 0 | -
CCc1ccc(N2CSC3=C(C#N)C(c4cccs4)CC(=O)N3C2)cc1 (stereo not drawn) | 0 | 0 | 72 | 0 | 0
Cc1cccc2cccnc12 | - | - | 0 | - | -
O=C1CC(/C=C/c2ccc([N+](=O)[O-])cc2)=Nc2ccccc2N1 | 0 | 0 | 36 | 0 | 0
CSCCC(NC(=O)c1ccccc1)C(=O)N1CC(C)OC(C)C1 (stereo not drawn) | - | - | 0 | - | -
CCOC(=O)c1c(-c2ccccc2)csc1NC(=O)/C(C#N)=C/c1ccc(O)c(OC)c1 | 0 | 0 | 44 | 0 | 0
O=C(Nc1ccc(N2CCCC2)cc1)C(c1ccccc1)c1ccccc1 | 0 | 0 | 37 | 0 | 0
Cc1cc(Cn2ccnc2)c(C)c([N+](=O)[O-])c1Cn1ccnc1 | 0 | 0 | 0 | 0 | -
Cc1cc2nc(-c3cccc(Br)c3)c(Cc3cccc(Cl)c3)n2c(C)c1Br | - | - | 35 | - | 0
COc1cccc(=O)c2c(C)n(CC(=O)c3ccccc3)c(C)c12 | 67 | 0 | 45 | 0 | 0
Cc1nn(Cc2ccc(Cl)c(Cl)c2)c(C)c1NC(=O)c1cn(-c2ccccc2)nc1-c1ccccc1 | 0 | 0 | 33 | 0 | 0
COC(=O)c1ccc(Nc2cc(C)nc3ccccc23)cc1 | 0 | 0 | 0 | 0 | -
CCOC(=O)c1c(-c2ccc(-c3ccccc3)cc2)csc1NC(=O)C1C2CCC(O2)C1C(=O)O (stereo not drawn) | 46 | 0 | 38 | 0 | 57
Nc1nc(=S)[nH]c2c1C1(CCCCC1)Cc1ccccc1-2 | 0 | 0 | 35 | 0 | 0
COc1ccccc1CNC(=O)/C=C/c1ccc(Br)o1 | 0 | 0 | 32 | 0 | 0
COc1ccc(/C=C/c2cccc[n+]2C)c(O)c1 | 0 | 0 | 0 | 0 | -
Cc1cccc(N2C(S)=C(C#N)C(=O)NC2c2ccco2)c1 (stereo not drawn) | 0 | 0 | 0 | 0 | -
COc1cccc(Nc2nc(-c3sc(NC(=O)c4ccco4)nc3C)cs2)c1 | 0 | 0 | 30 | 0 | 42
O=C(Nc1cc([N+](=O)[O-])ccc1O)c1cccc(C(=O)Nc2cc([N+](=O)[O-])ccc2O)c1 | 0 | 0 | 48 | 26 | 0
O=C(Nc1nnc(-c2cccs2)o1)c1cc(-c2ccccc2)nc2ccccc12 | 0 | 0 | 55 | 0 | 51
CCCCC(=O)N/N=C/c1ccc(-c2ccc([N+](=O)[O-])cc2)o1 | 0 | 0 | 0 | 0 | -
Cc1ccc(C(=O)Nc2nc(-c3ccccn3)cs2)cc1S(=O)(=O)N1CCOCC1 | - | - | 31 | - | 0
CC(Oc1ccc(Br)cc1)C(=O)Nc1cc(Cl)ccc1N1CCN(C)CC1 (stereo not drawn) | 0 | - | 0 | - | -
